Measurements published in ChEMBL document CHEMBL1153639, “A facile synthesis and antimycobacterial evaluation of novel spiro-pyrido-pyrrolizines and pyrrolidines” (2009).
Values after ≈ are worked out from the molar mass of the structure shown.

How the values were obtained:
[1] = test system: Mycobacterium tuberculosis; experiment: Antimycobacterial against Mycobacterium tuberculosis H37Rv by agar dilution method; format: functional
How it was run: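 MIC read by agar dilution against M. tuberculosis H37Rv, run in triplicate.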

[2] = test system: Mycolicibacterium smegmatis; experiment: Antimycobacterial against Mycobacterium smegmatis MC2 by agar dilution method; format: functional
How it was run: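 MIC read by agar dilution, run in triplicate against M. smegmatis MC², screened in parallel with M. tuberculosis and an MDR-TB clinical isolate.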

CN1CCC(=O)[C@]2(C1)[C@@H](c1ccc(Cl)cc1Cl)[C@@H]1CCCN1[C@@]21C(=O)Nc2ccccc21
MIC [1]: 3.32 µM (≈ 1.56 µg/mL)
MIC [2]: 53.1 µM (≈ 25 µg/mL)

CN1CCC(=O)[C@]2(C1)[C@@H](c1ccc(Cl)cc1Cl)[C@H](c1ccccc1)N[C@@]21C(=O)Nc2ccccc21
MIC [1]: 12.3 µM (≈ 6.25 µg/mL)
MIC [2]: 98.7 µM (≈ 50 µg/mL)

COc1ccc([C@H]2[C@H](c3ccccc3)N[C@@]3(C(=O)Nc4ccccc43)[C@@]23CN(C)CCC3=O)cc1
MIC [1]: 26.7 µM (≈ 12.5 µg/mL)
MIC [2]: 53.5 µM (≈ 25 µg/mL)

Cc1ccc([C@H]2[C@H](c3ccccc3)N[C@@]3(C(=O)Nc4ccccc43)[C@@]23CN(C)CCC3=O)cc1
MIC [1]: 27.7 µM (≈ 12.5 µg/mL)
MIC [2]: 111 µM (≈ 50 µg/mL)

CN1CCC(=O)[C@]2(C1)[C@@H](c1ccccc1Cl)[C@@H]1CCCN1[C@@]21C(=O)Nc2ccccc21
MIC [1]: 3.58 µM (≈ 1.56 µg/mL)
MIC [2]: 28.7 µM (≈ 12.5 µg/mL)

NNC(=O)c1ccncc1 [ISONIAZID]
MIC [1]: 0.39 µM (≈ 0.0535 µg/mL)
MIC [2]: 45.6 µM (≈ 6.25 µg/mL)

CN1CCC(=O)[C@]2(C1)[C@@H](c1ccccc1Cl)CN(C)[C@@]21C(=O)Nc2ccccc21
MIC [1]: 7.64 µM (≈ 3.13 µg/mL)
MIC [2]: 30.5 µM (≈ 12.5 µg/mL)

CC[C@@H](CO)NCCN[C@@H](CC)CO [ETHAMBUTOL]
MIC [1]: 7.64 µM (≈ 1.56 µg/mL)
MIC [2]: 122 µM (≈ 25 µg/mL)

Cc1ccc([C@H]2[C@@H]3CCCN3[C@@]3(C(=O)Nc4ccccc43)[C@@]23CN(C)CCC3=O)cc1
MIC [1]: 7.53 µM (≈ 3.13 µg/mL)
MIC [2]: 15 µM (≈ 6.25 µg/mL)

CN1CCC(=O)[C@]2(C1)[C@@H](c1ccccc1Cl)[C@H](c1ccccc1)N[C@@]21C(=O)Nc2ccccc21
MIC [1]: 13.2 µM (≈ 6.25 µg/mL)
MIC [2]: 53 µM (≈ 25 µg/mL)

Cc1ccc([C@H]2CN(C)[C@@]3(C(=O)Nc4ccccc43)[C@@]23CN(C)CCC3=O)cc1
MIC [1]: 16.1 µM (≈ 6.25 µg/mL)
MIC [2]: 32.1 µM (≈ 12.5 µg/mL)

COc1ccc([C@H]2CN(C)[C@@]3(C(=O)Nc4ccccc43)[C@@]23CN(C)CCC3=O)cc1
MIC [1]: 30.8 µM (≈ 12.5 µg/mL)
MIC [2]: 61.6 µM (≈ 25 µg/mL)

CN1CCC(=O)[C@]2(C1)[C@@H](c1ccc(Cl)cc1Cl)CN(C)[C@@]21C(=O)Nc2ccccc21
MIC [1]: 1.76 µM (≈ 0.782 µg/mL)
MIC [2]: 56.3 µM (≈ 25 µg/mL)

NC(=O)c1cnccn1 [PYRAZINAMIDE]
MIC [1]: 50.8 µM (≈ 6.25 µg/mL)
MIC [2]: 406 µM (≈ 50 µg/mL)

COc1ccc([C@H]2[C@@H]3CCCN3[C@@]3(C(=O)Nc4ccccc43)[C@@]23CN(C)CCC3=O)cc1
MIC [1]: 14.5 µM (≈ 6.25 µg/mL)
MIC [2]: 57.9 µM (≈ 25 µg/mL)

CN1CCC(=O)[C@]2(C1)[C@@H](c1cccc(F)c1)[C@@H]1CCCN1[C@@]21C(=O)Nc2ccccc21
MIC [1]: 7.46 µM (≈ 3.13 µg/mL)
MIC [2]: 29.8 µM (≈ 12.5 µg/mL)

CN1CCC(=O)[C@]2(C1)[C@@H](c1cccc(F)c1)[C@H](c1ccccc1)N[C@@]21C(=O)Nc2ccccc21
MIC [1]: 6.87 µM (≈ 3.13 µg/mL)
MIC [2]: 54.9 µM (≈ 25 µg/mL)

CN1CCC(=O)[C@]2(C1)[C@@H](c1cccc(F)c1)CN(C)[C@@]21C(=O)Nc2ccccc21
MIC [1]: 7.95 µM (≈ 3.13 µg/mL)
MIC [2]: 63.5 µM (≈ 25 µg/mL)
